According to ChEMBL document CHEMBL4513216, “Probing the Open Global Health Chemical Diversity Library for Multistage-Active Starting Points for Next-Generation Antimalarials” (ACS Infect Dis, 2020):

Experiment: Toxicity liver stage against HepG2, at 10uM
Format: cell-based
Set-up: test concentration 10 uM, cell line HepG2-A16-CD81EGFP
Conditions: human, HepG2-A16-CD81EGFP cells; read-out: INHIBITION
Procedure, shortened: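 Uninfected HepG2-A16-CD81EGFP cells, 3 × 10^3 per well, 1536-well, plated on prespotted compound at 10 μM final, parasite-free screening media added to match infected plates; puromycin 10 μM positive, DMSO 0.5% negative; run in parallel with 48 h PbLuc assay at 37 °C, 5% CO2; viability by CellTiter-Glo luminescence, normalized to controls.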

Compound | cytotoxicity at 10 µM
Cc1nc(C)c(CN2CCOC[C@H](Oc3ccc(S(C)(=O)=O)cc3)C2)s1 | 5.25%
CC(C)CC(NC(=O)c1ccco1)c1nnc2ccccn12 (stereo unspecified) | -6.21%
CN(Cc1ccccc1)CC1CC2(CO1)CN(c1nncs1)C2 (stereo unspecified) | 13.7%
CS(=O)(=O)N1CCCC12CCCN(C(=O)c1ccnnc1)C2 (stereo unspecified) | -143%
c1ccc(NCc2cn3c(n2)CN(Cc2nccs2)CC3)nc1 | 10.4%
CC(O)CNC(=O)CCc1nc2ncccc2[nH]1 (stereo unspecified) | -3.5%
COc1ccc(C(=O)NCCCn2ccnc2)c(OC)n1 | 4.99%
O=c1nc(SCc2ccncc2)c2c(n1CCO)CCCC2 | -23.8%
CCn1nccc1CNc1[nH]cnc2nc(C)nc1-2 | -12%
CSc1nc2ccsc2c(=O)n1CC(=O)N(C)C1CCCCC1 | 0.773%
C=Cn1cc(CN2CCN(CC3(c4ccccc4)CC3)CC2)c(C)n1 | 1.78%
Cc1cc(C(F)(F)F)n2nc(C3CCCN(S(C)(=O)=O)C3)cc2n1 (stereo unspecified) | 1.49%
CC(C)c1cc(Br)ccc1NC(=O)NC(C)(CO)CO | 9.83%
CN(CC(C)(CO)CO)C(=O)Nc1cc(Cl)cc(Cl)c1 | 0.0988%
CC(CO)NS(=O)(=O)c1cccc(C(C)C)c1 (stereo unspecified) | -20%
CC(C)(CNC(=O)C1(c2cccc(Br)c2)CCOCC1)C(=O)O | 2.9%
CCc1ncc2c(n1)CN(Cc1nc(-c3ccco3)oc1C)CC2 | 6.15%
Cc1noc(C)c1CN(C)C(=O)C1CCCc2ccccc21 (stereo unspecified) | 2.45%
CN1CCC(NC(=O)c2cc(F)cc(Cl)c2O)C1=O (stereo unspecified) | 3.09%
COc1cc(NCCNC(=O)c2cscc2C)cc(OC)c1 | 1.6%
CC(Cc1cccc(F)c1)C(=O)NS(=O)(=O)c1ccc2c(c1)OCCO2 (stereo unspecified) | 9.83%

Compound | cytotoxicity at 10 µM
O=C(NCc1nncn1C1CC1)C1(c2ccc(F)cc2)CCOCC1 | -10.4%
N#Cc1c(Cl)nsc1NCc1ccc(N2CCCC(C(N)=O)C2)cc1 (stereo unspecified) | -9.65%
COc1c(CNCc2ccccc2-n2ccnc2)c(C)nn1C | 18.7%
Cc1cccc(NC(=O)CN(C)C(=O)c2ccc(OC(C)C)nc2)n1 | -8.99%
CC(C)Oc1ncc(C(=O)N2CCC(N(C)C)CC2)cc1Cl | -4.09%
CCN1CCN(C(=O)c2scnc2C)CC1 | 11.7%
COc1ccc(CNC(=O)NCC(=O)NC2CC2)c(C(F)(F)F)c1 | 6.41%
COC1CCCN(C(=O)NCC(F)F)C1 (stereo unspecified) | 7.51%
Cc1nn(CC(C)C)c(N(C)C)c1CNCCS(C)(=O)=O | 6.59%
Cn1ccc(C(=O)N(CC(F)F)c2cccc(Cl)c2)cc1=O | 0.541%
O=C1CN(C(=O)C2CCOC2)CCN1Cc1ccc(Cl)cc1 (stereo unspecified) | -150%
CN(CC(=O)N1CCCC1c1ccccn1)Cc1ccccc1 (stereo unspecified) | -0.51%
CCc1cc(CNC(=O)Nc2cc(F)ccc2N2CCCCC2)on1 | -18.9%
O=C(CN1CCSC2(CCCCC2)C1)NCC(F)(F)F | -6.4%
CS(=O)(=O)CCCNCc1c(Cl)cccc1N1CCCC1 | 1.18%
Cc1cccc(-c2nnc(C(C)N3CCn4c(C)nnc4C3)o2)c1 (stereo unspecified) | 0.131%
Cc1csc(C(C#N)C(=O)NCc2cccnc2)n1 (stereo unspecified) | 9.6%
COCCC(=O)NC(C)(C(N)=O)c1cccc(Cl)c1 (stereo unspecified) | 17.7%
COCCNC(=O)CSc1nnc(OC(C)C)s1 | -5.7%
Cc1n[nH]c(C)c1C1CCCN1C(=O)NCCSC(C)(C)C (stereo unspecified) | -11%
COCCN1CCC2(CC1)CC(c1cccnc1)C(=O)N2C (stereo unspecified) | 7.26%

Compound | cytotoxicity at 10 µM
Cc1cc(C(=O)NCC2OCCc3cn(CC4CC4)nc32)c(C)[nH]1 (stereo unspecified) | 3.42%
COC(=O)CNc1ccc(-c2nc(Cc3ccc(OC)cc3)no2)cn1 | 1.06%
Cc1nccc(N[C@H]2CN(CCC(=O)NC3CCCC3)C[C@@H]2C2CC2)n1 | -4.57%
CCn1c(N)nc2cc(C(=O)N3Cc4ccccc4C3)cnc21 | -8.51%
COCc1c(C(=O)N2CCCC(C(=O)c3nccn3C)C2)noc1C (stereo unspecified) | 15.8%
CC(C)=CCN1CCN(Cc2cc(C)n[nH]2)CC1CCO (stereo unspecified) | 1.96%
COCCN(Cc1c(C)nn(C)c1C)C(=O)C1COc2ccccc2C1 (stereo unspecified) | -3.87%
Cc1cc2[nH]c(=O)oc2cc1S(=O)(=O)N1C[C@@H](N(C)C)[C@H](C(C)C)C1 | 0.234%
CC(C)N(CCO)C(=O)C1CCC(=O)N(CCc2ccc(Cl)cc2)C1 (stereo unspecified) | -8.27%
CC(C)(C)c1csc(CNC(=O)C2NCCc3[nH]cnc32)n1 (stereo unspecified) | -2.65%
CN(CCCc1nccn1C)c1nccc(N2CCC(O)C2)n1 (stereo unspecified) | 10.2%
CCN1CC(CN(C)Cc2nc(-c3ccc(F)cc3F)oc2C)CC1=O (stereo unspecified) | -6.64%
CN(Cc1cc2cc(F)ccc2[nH]1)C(=O)C1CC(=O)N(C2CCCC2)C1 (stereo unspecified) | -3.26%
CSCCCN1C[C@H](NC(=O)c2cc(C3CC3)on2)[C@@H](C2CC2)C1 | 2.72%
Cc1ccc(OC2(C(=O)O)CCN(C(=O)c3cc(C)oc3C)CC2)cn1 | 0.0255%
C[C@@H]1CN(c2cc(N3CCC(O)CC3)ncn2)C[C@@]1(O)C1CCC1 | -5.73%
COc1ccc([C@@H]2CN(C(=O)CCc3cc(Cl)no3)C[C@H]2N(C)C)cc1 | 6.1%
CC(=O)Nc1ncc(S(=O)(=O)N2CCN(C3CCCCC3)CC2)s1 | -4.5%
COCC(=O)N1CCC(C(=O)Nc2ccc(C(C)=O)cc2)CC1 | 1.73%
CC(C)c1nc(CN(C)C(=O)CNS(=O)(=O)c2cccs2)cs1 | -6.46%
O=C(CN1CCCCCC1)NCc1cccnc1Oc1ccccc1 | -11.1%

Compound | cytotoxicity at 10 µM
Cc1ccc(OCc2occc2C(=O)N2CC[C@H](CO)[C@@H](O)C2)cc1 | 14.3%
CNC(=O)c1cccc(C2CNCCN2C)c1 (stereo unspecified) | 2.91%
Cc1cc(CN2CCN(c3ccc4nncn4n3)C(C)C2)on1 (stereo unspecified) | 6.91%
Cc1ccc(C)n1C(C)C(=O)N1CCCN(Cc2cscn2)CC1 (stereo unspecified) | -8.36%
O=C1NCC(C(=O)Nc2ncc(Cc3ccc(F)cc3)s2)N1 (stereo unspecified) | 0.639%
CCc1ccc(CN2C[C@H](OCC(=O)N(C)C)[C@H]3COC[C@H]32)o1 | 2.46%
Cc1ccc(CN2CCc3c(CN4CCCC4)n[nH]c3C2)s1 | 4.41%
O=C(c1ccnnc1)N1CCN2C[C@H](OCc3cccnc3)C[C@H]2C1 | -72.4%
CN(C)C(=O)C1CCN(C2CCN(CC3CCC3)CC2)CC1 | 2.82%
CCN1C[C@@H]2[C@@H](OC)CCN(S(=O)(=O)c3cccnc3)[C@@H]2C1 | -77%
c1ccc(COC[C@H]2CC[C@H]3[C@H](CCN3c3ncccn3)O2)nc1 | -78%
COc1ccc(CN2CCn3c(C(=O)N(C)C)cnc3C2)cc1 | -69.6%
CCOCC1CN(C(=O)Cc2ccccn2)Cc2c1cnn2C (stereo unspecified) | -72%
c1csc(CN2C[C@H](OCC3CCOCC3)[C@H]3COC[C@H]32)n1 | -3.76%
CC(C)c1nn(C)c(Cl)c1CNCC(=O)N1CCN(C)CC1 | 2.2%
c1ccc2c(c1)SCCC2NCc1ccc(N2CCOCC2)cc1 (stereo unspecified) | -4.86%
Cc1noc(C)c1CN1CC[C@H]2O[C@@H](C(=O)N3CCCC3)CC[C@H]21 | 3.35%
COCCNc1nc(C)nc2c1CCN(CC1CCC(N)CC1)CC2 (stereo unspecified) | -2.84%
